The record followed here is ChEMBL document CHEMBL5500359, “Identification of a new bisindolinone arresting IGROV1 cells proliferation” (Eur J Med Chem, 2024).

Experiment [1] relates to Colon carcinoma cell. Nature of the experiment: Cytotoxicity against human Colon carcinoma cells incubated for 48 hrs by SRB assay. The class given is functional. The procedure, abridged:
(§1)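 NCI-60 five-concentration screen: lines seeded 5×10^3–4×10^4 cells/well depending on line; compound diluted in fresh medium at scalar concentrations 0–100 or 0–1000 μM; 48 h exposure, in situ fixation, sulforhodamine B protein staining, optical density read; GI50, TGI and LC50 per NCI procedures; panel mean = mean graph midpoint.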
A general note: Sulforhodamine B stains cellular protein and so reports cell mass.

A short description of experiment [2]: Cytotoxicity against human Leukemia cancer cells incubated for 48 hrs by SRB assay. The class given is functional. Conditions: Leukemia cell, read-out: LC50 (the source's name). The procedure, abridged:
(§2)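 NCI DTP five-concentration screen. Cells were seeded at 5 × 10³–4 × 10⁴ cells/well, depending on the line. Compounds were diluted in fresh medium and added at scalar concentrations over 0–1000 µM or 0–100 µM. After 48 h the cells were fixed in situ, stained with sulforhodamine B, and optical density was read. GI50, TGI and LC50 were derived by NCI procedures, and the panel mean is the mean graph midpoint.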

Experiment [3] relates to Panel NCI-60 (60 carcinoma cell lines). Nature of the experiment: Cytostatic activity against human Panel NCI-60 (60 carcinoma cell lines) incubated for 48 hrs by SRB assay. The class given is functional. In a few lines: as §1
Experiment [4] concerns Breast cancer cell line. Put plainly: Cytostatic activity against human Breast cancer cells incubated for 48 hrs by SRB assay. The class given is functional. The procedure, abridged: as §1
The test system of experiment [5] is Renal cancer cell line. Put plainly: Cytostatic activity against human Renal cancer cells incubated for 48 hrs by SRB assay. The class given is functional. The procedure, abridged:
as §1

Experiment [6] deals with Ovarian cancer cell line. Put plainly: Cytostatic activity against human Ovarian cancer cells incubated for 48 hrs by SRB assay. The class given is functional. In a few lines:
as §1

For experiment [7], the system named is Melanoma cell line. Put plainly: […] against human Melanoma cells incubated for 48 hrs by SRB assay. Format: functional. Conditions: read-out: LC50 (the source's name). The procedure, abridged:
as §2

The test system of experiment [8] is CNS carcinoma cell. Nature of the experiment: Cytostatic activity against human CNS carcinoma cells incubated for 48 hrs by SRB assay. The class given is functional. The procedure, abridged:
as §1

Experiment [9] relates to Colon carcinoma cell. Nature of the experiment: Cytostatic activity against human Colon carcinoma cells incubated for 48 hrs by SRB assay. The class given is functional. In a few lines:
as §1

Experiment [10] is described as follows: Cytostatic activity against human Leukemia cancer cells incubated for 48 hrs by SRB assay. Format: functional, Leukemia cell. In a few lines: as §1
For experiment [11], the system named is Panel NCI-60 (60 carcinoma cell lines). Nature of the experiment: Cell growth inhibition of human Panel NCI-60 (60 carcinoma cell lines) incubated for 48 hrs by SRB assay. Format: functional. In a few lines:
as §1

Experiment [12] deals with Breast cancer cell line. Nature of the experiment: Cell growth inhibition of human Breast cancer cells incubated for 48 hrs by SRB assay. Format: functional. The following applies: read-out: LC50 (the source's name). In a few lines: as §2
The subject of the next experiment is Prostatic carcinoma cell. Put plainly: Cell growth inhibition of human Prostate carcinoma cells incubated for 48 hrs by SRB assay. The class given is functional. In a few lines:
as §1

For experiment [13], the system named is Renal cancer cell line. Nature of the experiment: Cell growth inhibition of human Renal cancer cells incubated for 48 hrs by SRB assay. The class given is functional. The procedure, abridged:
as §1

Experiment [14] concerns Melanoma cell line. Nature of the experiment: Cell growth inhibition of human Melanoma cells incubated for 48 hrs by SRB assay. The class given is functional. The procedure, abridged:
as §1

The test system of experiment [15] is CNS carcinoma cell. Put plainly: Cell growth inhibition of human CNS carcinoma cells incubated for 48 hrs by SRB assay. The class given is functional. In a few lines: as §1
Experiment [16] in a line: Cell growth inhibition of human Leukemia cancer cells incubated for 48 hrs by SRB assay. The class given is functional. The procedure, abridged:
as §1

For a further experiment, the system named is NSCLC. Nature of the experiment: Cell growth inhibition of human NSCLC cells incubated for 48 hrs by SRB assay. Format: functional. In a few lines:
as §1

The subject of experiment [17] is Ovarian cancer cell line. Put plainly: Cytotoxicity against human Ovarian cancer cells incubated for 48 hrs by SRB assay. The class given is functional. In a few lines: as §1
For experiment [18], the system named is Breast cancer cell line. Put plainly: Cytotoxicity against human Breast cancer cells incubated for 48 hrs by SRB assay. The class given is functional. In a few lines:
as §1

Molecules are shown by their SMILES.

The TGI is the concentration giving total growth inhibition. What is called GI50 is the concentration that inhibits growth by half. A higher GI50 goes with lower sensitivity of the cells. Regarding `CC(C)(C)c1cc(/C=C2/C(=O)Nc3ccc(F)cc32)c(O)c(/C=C2/C(=O)Nc3ccc(F)cc32)c1`, the GI in the experiment on Colon carcinoma cell [1] is 42.66 µM; in [3], 13.8 µM; with Renal cancer cell line [5] it was 14.13 µM; with CNS carcinoma cell [8], 12.02 µM; in [10] it was 12.02 µM; with Prostatic carcinoma cell, 3.89 µM. Further, the GI was determined as 3.02 µM in the experiment on Melanoma cell line [14], 4.17 µM with NSCLC, 47.86 µM in the experiment on Ovarian cancer cell line [17] and 46.77 µM with Breast cancer cell line [18]. Besides, the CC50 in experiment [2] turned out to be 60.3 µM; in the experiment on Melanoma cell line [7], 9.77 µM; in the experiment on Breast cancer cell line [12], 3.8 µM. The TGI amounted to 19.5 µM with Breast cancer cell line [4], 15.8 µM with Ovarian cancer cell line [6] and 14.8 µM in the experiment on Colon carcinoma cell [9]. In addition, the GI50 turned out to be 3.8 µM in experiment [11], 4.68 µM with Renal cancer cell line [13], 2.95 µM in the experiment on CNS carcinoma cell [15] and 3.09 µM in experiment [16].

Take `COc1cc2c(c(OC)c1OC)C(=Cc1cc(C(C)(C)C)cc(/C=C3\C(=O)Nc4cc(OC)c(OC)c(OC)c43)c1O)C(=O)N2`: the GI with Colon carcinoma cell [1] is 8.13 µM; in experiment [3] it was 4.37 µM; with Renal cancer cell line [5], 4.9 µM; in the experiment with CNS carcinoma cell [8], 3.31 µM; in experiment [10], 6.03 µM; in the experiment with Prostatic carcinoma cell it was 1.91 µM. The GI with Melanoma cell line [14] came to 1.82 µM; in the experiment on NSCLC it was 1.95 µM; in the experiment on Ovarian cancer cell line [17] it was 25.12 µM; in the experiment on Breast cancer cell line [18], 50.12 µM. Further, the results for the CC50 (in experiment [2]; in the experiment on Melanoma cell line [7]; with Breast cancer cell line [12]) were 60.3 µM, 3.63 µM and 1.86 µM, respectively. The TGI in the experiment on Breast cancer cell line [4] worked out at 4.9 µM; in the experiment on Ovarian cancer cell line [6], 5.13 µM; with Colon carcinoma cell [9], 3.89 µM. The GI50 in experiment [11] amounted to 1.95 µM; in the experiment with Renal cancer cell line [13] it was 2.19 µM; with CNS carcinoma cell [15] it was 1.62 µM; in experiment [16], 2.19 µM.

Regarding `Cc1cc2c(cc1O)/C(=C\c1cc(C(C)(C)C)cc(C=O)c1O)C(=O)N2`, the GI turned out to be 38.02 µM in the experiment with Colon carcinoma cell [1]; 8.91 µM in experiment [3]; 11.48 µM in the experiment on Renal cancer cell line [5]; 10 µM in the experiment with CNS carcinoma cell [8]; 3.72 µM in experiment [10]; 0.87 µM in the experiment with Prostatic carcinoma cell. Further, the GI in the experiment on Melanoma cell line [14] came out at 1.78 µM; with NSCLC it was 3.47 µM; with Ovarian cancer cell line [17], 56.23 µM; with Breast cancer cell line [18], 77.62 µM. The figures for the CC50 (in [2]; in the experiment with Melanoma cell line [7]; with Breast cancer cell line [12]) were 81.3 µM, 5.75 µM and 1.82 µM, respectively. The TGI with Breast cancer cell line [4] was 14.8 µM; with Ovarian cancer cell line [6], 9.55 µM; with Colon carcinoma cell [9] it was 11.5 µM. The GI50 in experiment [11] was 1.91 µM; in the experiment with Renal cancer cell line [13] it was 2.57 µM; in the experiment on CNS carcinoma cell [15], 1.2 µM; in [16], 0.68 µM.
